Starred links: 1 amine or outer side, 2 acyl side, 3 side chain; linkers in the order of their positions; H or OH if unused. Non-standard residues stand in square brackets, D forms with d. Residues, ends and D or L forms follow the SMILES beside them. *: point of attachment. Desaminohistidyl = O=C(CCc1c[nH]cn1)*; NHCH2CHPh2 = c1ccc(C(CN*)c2ccccc2)cc1; NHCHPh2 = c1ccc(C(N*)c2ccccc2)cc1; pNA = O=[N+]([O-])c1ccc(N*)cc1; NHPhenethyl = c1ccc(CCN*)cc1; Suc = O=C(CCC(=O)[*:2])[*:1]; Isovaleryl = CC(C)CC(=O)*; Ac5c = NC1(C(=O)O)CCCC1; Api = NC1(C(=O)O)CCNCC1; Aib = CC(C)(N)C(=O)O; NHBn = c1ccc(CN*)cc1
biological target: T1, Peptidyl-prolyl cis-trans isomerase A (Homo sapiens, UniProt P62937); assay: 50% inhibitory concentration of competitive binding against human Peptidyl-prolyl isomerase activity using uncoupled assay
Procedure, shortened: (§1)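 Recombinant human hCyp-18 (expressed in E. coli M15, ion-exchange purified), 16 nM in 35 mM Hepes pH 7.8, preincubated 2 min with peptides added from DMSO stocks (100 µM to 100 mM). Substrate Suc-Ala-Ala-Pro-Phe-DFA in TFE/0.47 M LiCl added to a final 200 µM. Uncoupled cis/trans isomerization followed by absorbance at 246 nm, 10 °C, over 6 min. Pseudo-first-order k_obs taken from 0.05–0.5 min data, activity expressed relative to uncatalyzed rate, n = 2.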
Target sequence in this assay (P62937 whole entry): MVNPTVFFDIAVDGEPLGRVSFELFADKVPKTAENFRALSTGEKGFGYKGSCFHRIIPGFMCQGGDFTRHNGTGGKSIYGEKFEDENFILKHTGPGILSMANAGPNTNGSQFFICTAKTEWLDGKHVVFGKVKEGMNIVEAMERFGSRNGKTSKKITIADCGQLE

| Molecule | IC50 [µM] |
| --- | --- |
| CC[C@H](C)[C@H](NC(=O)[C@@H]1CCCN1C(=O)CNC(=O)[C@H](C)NC(=O)[C@H](Cc1c[nH]cn1)NC(=O)[C@@H](N)C(C)C)C(=O)N[C@@H](C)C(N)=O | 2100 |
| CC(=O)N[C@H](C(=O)N[C@@H](Cc1c[nH]cn1)C(=O)N[C@@H](C)C(=O)NCC(=O)N1CCC[C@H]1C(=O)N[C@H](C(=O)N[C@H](C)C(N)=O)c1ccccc1)C(C)C | 820 |
| CC(=O)N[C@H](C(=O)N[C@@H](Cc1cnc[nH]1)C(=O)N[C@@H](C)C(=O)NCC(=O)N1CCC[C@H]1C(=O)N[C@H](C(=O)N[C@@H](C)C(N)=O)C(C)C)C(C)C | 1500 |
| CC(=O)N[C@H](C(=O)N[C@@H](Cc1cnc[nH]1)C(=O)N[C@@H](C)C(=O)NCC(=O)N1CCC[C@H]1C(=O)N[C@@H](C(=O)N[C@H](C)C(N)=O)c1ccccc1)C(C)C | 970 |
| CC[C@H](C)[C@H](NC(=O)[C@@H]1CCCN1C(=O)CNC(=O)C(C)(C)NC(=O)[C@H](Cc1c[nH]cn1)NC(=O)[C@@H](NC(C)=O)C(C)C)C(=O)N[C@@H](C)C(N)=O | 760 |
| CC(=O)N[C@H](C(=O)N[C@@H](Cc1cnc[nH]1)C(=O)N[C@@H](C)C(=O)NCC(=O)N1CCC[C@H]1C(=O)N[C@@H](CCC(N)=O)C(=O)N[C@@H](C)C(N)=O)C(C)C | 1300 |
| CC(=O)N[C@H](C(=O)N[C@@H](Cc1c[nH]cn1)C(=O)N[C@@H](C)C(=O)NCC(=O)N1CCC[C@H]1C(=O)NCC(=O)N[C@@H](C)C(N)=O)C(C)C | 2800 |
| CC[C@H](C)[C@H](NC(=O)[C@@H]1CCCN1C(=O)CNC(=O)[C@H](C)NC(=O)[C@H](Cc1cnc[nH]1)NC(=O)[C@@H](NC(C)=O)C(C)C)C(=O)N[C@@H](C)C(N)=O | 850 |
| CC[C@H](C)[C@H](NC(=O)[C@@H]1CCCN1C(=O)CNC(=O)[C@H](C)NC(=O)[C@H](Cc1c[nH]cn1)NC(C)=O)C(=O)NCc1ccccc1 (Ac-HAGPI-NHBn) | 280 |
| CC[C@H](C)[C@H](NC(=O)[C@@H]1CCCN1C(=O)CNC(=O)[C@H](C)NC(=O)[C@H](Cc1c[nH]cn1)NC(=O)[C@@H](NC(C)=O)C(C)C)C(=O)NCc1ccccc1 (Ac-VHAGPI-NHBn) | 115 |
| CC[C@H](C)[C@H](NC(=O)[C@@H]1CCCN1C(=O)CNC(=O)[C@H](C)NC(=O)[C@H](Cc1c[nH]cn1)NC(=O)[C@@H](NC(C)=O)C(C)C)C(=O)NC(c1ccccc1)c1ccccc1 (Ac-VHAGPI-NHCHPh2) | 1500 |
| CC(=O)N[C@H](C(=O)N[C@@H](Cc1cnc[nH]1)C(=O)N[C@@H](C)C(=O)NCC(=O)N1CCC[C@H]1C(=O)NC1(C(=O)N[C@@H](C)C(N)=O)CCCC1)C(C)C (Ac-VHAGP[Ac5c]A-NH2) | 680 |
| CC(=O)N[C@H](C(=O)N[C@@H](Cc1c[nH]cn1)C(=O)N[C@@H](C)C(=O)NCC(=O)N1CCC[C@H]1C(=O)NC(C)(C)C(=O)N[C@@H](C)C(N)=O)C(C)C (Ac-VHAGP[Aib]A-NH2) | > 10000 |
| CC(=O)N[C@H](C(=O)N[C@@H](Cc1c[nH]cn1)C(=O)N[C@@H](C)C(=O)NCC(=O)N1CCC[C@H]1C(=O)NC1(C(=O)N[C@@H](C)C(N)=O)CCNCC1)C(C)C (Ac-VHAGP[Api]A-NH2) | > 10000 |
| CC[C@H](C)[C@H](NC(=O)[C@@H]1CCCN1C(=O)CNC(=O)[C@H](C)NC(=O)CCc1cnc[nH]1)C(=O)NCc1ccccc1 (Desaminohistidyl-AGPI-NHBn) | > 10000 |
| CC[C@H](C)[C@H](NC(=O)[C@@H]1CCCN1C(=O)CNC(=O)[C@H](C)NC(=O)[C@H](Cc1cnc[nH]1)NC(=O)[C@@H](N)C(C)C)C(=O)NCc1ccccc1 (H-VHAGPI-NHBn) | 260 |
| CC[C@H](C)[C@H](NC(=O)[C@@H]1CCCN1C(=O)CNC(=O)[C@H](C)NC(=O)[C@H](Cc1cnc[nH]1)NC(=O)CC(C)C)C(=O)NCc1ccccc1 (Isovaleryl-HAGPI-NHBn) | 6 |
| CC(C)CC(=O)N[C@@H](Cc1cnc[nH]1)C(=O)N[C@@H](C)C(=O)NCC(=O)N1CCC[C@H]1C(=O)NC1(C(=O)NCc2ccccc2)CCCC1 (Isovaleryl-HAGP[Ac5c]-NHBn) | 90 |
| CC[C@H](C)[C@H](NC(=O)[C@@H]1CCCN1C(=O)CNC(=O)C(C)(C)NC(=O)[C@H](Cc1cnc[nH]1)NC(=O)CC(C)C)C(=O)NCc1ccccc1 (Isovaleryl-H[Aib]GPI-NHBn) | > 10000 |
| CC(C)CC(=O)N[C@@H](Cc1c[nH]cn1)C(=O)NC(C)(C)C(=O)NCC(=O)N1CCC[C@H]1C(=O)NC1(C(=O)NCc2ccccc2)CCCC1 (Isovaleryl-H[Aib]GP[Ac5c]-NHBn) | 500 |
| CC[C@H](C)[C@H](NC(=O)[C@@H]1CCCN1C(=O)CNC(=O)[C@H](C)NC(=O)[C@H](Cc1c[nH]cn1)NC(=O)[C@@H](NC(=O)CCC(=O)O)C(C)C)C(=O)N[C@@H](C)C(N)=O (Suc-VHAGPIA-NH2) | 1000 |
| Ac-VQAGPIA-NH2 | 2500 |

biological target: T1, Peptidyl-prolyl cis-trans isomerase A; assay: % inhibition of competitive binding, at 500 uM, against human Peptidyl-prolyl isomerase; procedure, shortened: as §1
Target sequence in this assay (P62937 whole entry, looked up): as the sequence (P62937 whole entry) above

| Molecule | inhibition [%] |
| --- | --- |
| CC(=O)N[C@H](C(=O)N[C@@H](Cc1c[nH]cn1)C(=O)N[C@@H](C)C(=O)NCC(=O)N1CCC[C@H]1C(=O)N[C@H](C(=O)N[C@H](C)C(N)=O)c1ccccc1)C(C)C | 43 |
| CC(=O)N[C@H](C(=O)N[C@@H](Cc1c[nH]cn1)C(=O)N[C@@H](C)C(=O)NCC(=O)N1CCC[C@H]1C(=O)NCC(=O)N[C@H](C)C(N)=O)C(C)C | 28 |
| CC(=O)N[C@H](C(=O)N[C@@H](Cc1c[nH]cn1)C(=O)N[C@@H](C)C(=O)NCC(=O)N1CCC[C@H]1C(=O)N[C@@H](C(=O)N[C@H](C)C(N)=O)c1ccccc1)C(C)C | 37 |
| CC(=O)N[C@H](C(=O)N[C@@H](Cc1c[nH]cn1)C(=O)N[C@@H](C)C(=O)NCC(=O)N1CCC[C@H]1C(=O)N[C@@H](CCC(N)=O)C(=O)N[C@H](C)C(N)=O)C(C)C | 15 |
| CC(=O)N[C@H](C(=O)N[C@@H](Cc1c[nH]cn1)C(=O)N[C@@H](C)C(=O)NCC(=O)N1CCC[C@H]1C(=O)N[C@H](C(=O)N[C@H](C)C(N)=O)C(C)C)C(C)C | 31 |
| CC[C@@H](C)[C@@H](NC(=O)[C@@H]1CCCN1C(=O)CNC(=O)C(C)(C)NC(=O)[C@H](Cc1c[nH]cn1)NC(=O)[C@@H](NC(C)=O)C(C)C)C(=O)N[C@H](C)C(N)=O | 45 |
| CC[C@@H](C)[C@@H](NC(=O)[C@@H]1CCCN1C(=O)CNC(=O)[C@H](C)NC(=O)[C@H](Cc1c[nH]cn1)NC(=O)[C@@H](NC(C)=O)C(C)C)C(=O)N[C@H](C)C(N)=O | 19 |
| CC[C@H](C)[C@H](NC(=O)[C@@H]1CCCN1C(=O)CNC(=O)[C@H](C)NC(=O)CCc1c[nH]cn1)C(=O)N[C@H](C)C(N)=O | 20 |
| CC[C@H](C)[C@H](NC(=O)[C@@H]1CCCN1C(=O)CNC(=O)[C@H](C)NC(=O)[C@@H](N)Cc1c[nH]cn1)C(=O)N[C@H](C)C(=O)O | 15 |
| CC[C@H](C)[C@H](NC(=O)[C@@H]1CCCN1C(=O)CNC(=O)[C@H](C)NC(=O)[C@H](Cc1c[nH]cn1)NC(=O)CC(C)C)C(=O)N[C@H](C)C(N)=O | 76 |
| CC[C@H](C)[C@H](NC(=O)[C@@H]1CCCN1C(=O)CNC(=O)[C@H](C)NC(=O)[C@H](Cc1c[nH]cn1)NC(=O)[C@@H](N)C(C)C)C(=O)N[C@H](C)C(N)=O | 11 |
| CC[C@H](C)[C@H](NC(=O)[C@@H]1CCCN1C(=O)CNC(=O)[C@H](C)NC(=O)[C@H](Cc1c[nH]cn1)NC(C)=O)C(=O)NCc1ccccc1 (Ac-HAGPI-NHBn) | 55 |
| CC[C@H](C)[C@H](NC(=O)[C@@H]1CCCN1C(=O)CNC(=O)[C@H](C)NC(=O)[C@H](Cc1c[nH]cn1)NC(=O)[C@@H](NC(C)=O)C(C)C)C(=O)NCc1ccccc1 (Ac-VHAGPI-NHBn) | 88 |
| CC[C@H](C)[C@H](NC(=O)[C@@H]1CCCN1C(=O)CNC(=O)[C@H](C)NC(=O)[C@H](Cc1c[nH]cn1)NC(=O)[C@@H](NC(C)=O)C(C)C)C(=O)NC(c1ccccc1)c1ccccc1 (Ac-VHAGPI-NHCHPh2) | 38 |
| CC[C@H](C)[C@H](NC(=O)[C@@H]1CCCN1C(=O)CNC(=O)[C@H](C)NC(=O)[C@H](Cc1c[nH]cn1)NC(=O)[C@@H](N)C(C)C)C(=O)NCc1ccccc1 (H-VHAGPI-NHBn) | 59 |
| CC[C@H](C)[C@H](NC(=O)[C@@H]1CCCN1C(=O)CNC(=O)[C@H](C)NC(=O)[C@H](Cc1c[nH]cn1)NC(=O)CC(C)C)C(=O)NCc1ccccc1 (Isovaleryl-HAGPI-NHBn) | 99 |
| CC(C)CC(=O)N[C@@H](Cc1c[nH]cn1)C(=O)N[C@@H](C)C(=O)NCC(=O)N1CCC[C@H]1C(=O)NC1(C(=O)NCc2ccccc2)CCCC1 (Isovaleryl-HAGP[Ac5c]-NHBn) | 57 |
| CC(C)CC(=O)N[C@@H](Cc1c[nH]cn1)C(=O)NC(C)(C)C(=O)NCC(=O)N1CCC[C@H]1C(=O)NC1(C(=O)NCc2ccccc2)CCCC1 (Isovaleryl-H[Aib]GP[Ac5c]-NHBn) | 50 |
| CC[C@H](C)[C@H](NC(=O)[C@@H]1CCCN1C(=O)CNC(=O)[C@H](C)NC(=O)[C@H](Cc1c[nH]cn1)NC(=O)[C@@H](NC(=O)CCC(=O)O)C(C)C)C(=O)N[C@@H](C)C(N)=O (Suc-VHAGPIA-NH2) | 13 |

biological target: T1, Peptidyl-prolyl cis-trans isomerase A; assay: % inhibition of competitive binding, at 500 uM, against hCyp-18 PPIase activity using uncoupled assay
Target sequence in this assay (P62937 whole entry, looked up): as the sequence (P62937 whole entry) above

| Molecule | inhibition [%] |
| --- | --- |
| CC[C@H](C)[C@H](NC(=O)[C@@H]1CCCN1C(=O)CNC(=O)[C@H](C)NC(=O)[C@H](Cc1c[nH]cn1)NC(=O)[C@@H](NC(C)=O)C(C)C)C(=O)NCC(c1ccccc1)c1ccccc1 (Ac-VHAGPI-NHCH2CHPh2) | 54 |
| CC[C@H](C)[C@H](NC(=O)[C@@H]1CCCN1C(=O)CNC(=O)[C@H](C)NC(=O)[C@H](Cc1c[nH]cn1)NC(=O)[C@@H](NC(C)=O)C(C)C)C(=O)NCCc1ccccc1 (Ac-VHAGPI-NHPhenethyl) | 55 |
| C[C@H](NC(=O)CCC(=O)O)C(=O)N[C@@H](C)C(=O)N1CCC[C@H]1C(=O)N[C@@H](Cc1ccccc1)C(=O)Nc1ccc([N+](=O)[O-])cc1 (Suc-AAPF-pNA) | 38 |

biological target: T1, Peptidyl-prolyl cis-trans isomerase A; assay: % inhibition of competitive binding, at 500 uM, against human Peptidyl-prolyl isomerase activity using uncoupled assay
Target sequence in this assay (P62937 whole entry, looked up): as the sequence (P62937 whole entry) above

| Molecule | inhibition [%] |
| --- | --- |
| CC(=O)N[C@H](C(=O)N[C@@H](Cc1c[nH]cn1)C(=O)N[C@@H](C)C(=O)NCC(=O)N1CCC[C@H]1C(=O)NC1(C(=O)N[C@@H](C)C(N)=O)CCCC1)C(C)C (Ac-VHAGP[Ac5c]A-NH2) | 52 |

— ChEMBL document CHEMBL1132932, “Design of a Gag pentapeptide analogue that binds human cyclophilin A more efficiently than the entire capsid protein: new insights for the development of novel anti-HIV-1 drugs” (J Med Chem, 2000)
